Assay results taken from ChEMBL document CHEMBL3091303, “1,3-Dialkyl-substituted tetrahydropyrimido[1,2-f]purine-2,4-diones as multiple target drugs for the potential treatment of neurodegenerative diseases” (Bioorg Med Chem, 2013).

How the values were obtained:
[1] = target: T1, Adenosine receptor A3 (Homo sapiens, UniProt P0DMS8); experiment: Displacement of [3H]PSB-11 from human adenosine A3 receptor expressed in CHO cells; type: cell-based
T1 sequence (P0DMS8 whole entry): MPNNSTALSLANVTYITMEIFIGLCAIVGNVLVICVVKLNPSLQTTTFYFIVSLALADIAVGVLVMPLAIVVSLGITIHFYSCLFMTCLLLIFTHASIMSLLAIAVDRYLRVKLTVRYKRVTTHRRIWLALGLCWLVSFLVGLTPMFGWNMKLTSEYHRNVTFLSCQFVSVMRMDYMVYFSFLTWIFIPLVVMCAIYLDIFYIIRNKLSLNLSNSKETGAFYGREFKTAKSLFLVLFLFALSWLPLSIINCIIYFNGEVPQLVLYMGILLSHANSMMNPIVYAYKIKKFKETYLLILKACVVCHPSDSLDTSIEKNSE

[2] = target: T2, Amine oxidase [flavin-containing] B (Homo sapiens, UniProt P27338); experiment: Inhibition of human MAO-B
T2 sequence (P27338 whole entry): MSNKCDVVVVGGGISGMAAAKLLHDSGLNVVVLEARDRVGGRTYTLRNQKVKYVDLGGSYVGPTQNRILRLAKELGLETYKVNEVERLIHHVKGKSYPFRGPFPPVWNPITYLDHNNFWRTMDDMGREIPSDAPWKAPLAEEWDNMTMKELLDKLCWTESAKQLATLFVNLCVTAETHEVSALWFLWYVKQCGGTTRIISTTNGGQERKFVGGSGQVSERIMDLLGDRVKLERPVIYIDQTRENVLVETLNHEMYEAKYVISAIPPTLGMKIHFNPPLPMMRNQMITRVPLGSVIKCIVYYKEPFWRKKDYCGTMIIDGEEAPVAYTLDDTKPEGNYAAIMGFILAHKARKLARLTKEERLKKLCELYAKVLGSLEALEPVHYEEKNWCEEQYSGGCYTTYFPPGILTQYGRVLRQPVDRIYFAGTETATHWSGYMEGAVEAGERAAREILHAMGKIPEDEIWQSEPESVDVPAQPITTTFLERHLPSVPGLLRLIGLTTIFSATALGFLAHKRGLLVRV

[3] = target: T3, Adenosine receptor A3 (Homo sapiens) (UniProt P0DMS8); experiment: Displacement of [3H]PSB-11 from human adenosine A3 receptor expressed in CHO cells relative to control; type: cell-based; parameters: concentration or dose not given beside the values; conditions: concentration not given here
T3 sequence (whole entry): T1 sequence (P0DMS8 whole entry)

[4] = target: T4, Adenosine receptor A1 (Rattus norvegicus, UniProt P25099); experiment: Displacement of [3H]CCPA from adenosine A1 receptor in rat brain cortex; type: tissue-based
T4 sequence (P25099 whole entry): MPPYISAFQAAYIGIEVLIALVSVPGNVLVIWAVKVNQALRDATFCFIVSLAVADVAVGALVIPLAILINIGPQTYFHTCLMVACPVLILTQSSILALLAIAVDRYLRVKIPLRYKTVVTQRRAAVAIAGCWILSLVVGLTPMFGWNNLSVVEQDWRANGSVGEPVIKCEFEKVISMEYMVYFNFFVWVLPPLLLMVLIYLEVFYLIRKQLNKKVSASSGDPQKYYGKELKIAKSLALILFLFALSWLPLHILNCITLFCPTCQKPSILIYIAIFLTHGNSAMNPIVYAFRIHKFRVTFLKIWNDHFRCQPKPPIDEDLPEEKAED
Method in brief: (§1)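 Radioligand binding to rat A1 receptors in rat brain cortical membrane preparations. Values are given as Ki, or as % inhibition of radioligand binding at the indicated concentration.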

[5] = target: Adenosine receptor A2a (Rattus norvegicus, UniProt P30543); experiment: Displacement of [3H]MSX-2 from adenosine A2A receptor in rat brain striatum; type: tissue-based
Sequence of Adenosine receptor A2a (P30543 whole entry): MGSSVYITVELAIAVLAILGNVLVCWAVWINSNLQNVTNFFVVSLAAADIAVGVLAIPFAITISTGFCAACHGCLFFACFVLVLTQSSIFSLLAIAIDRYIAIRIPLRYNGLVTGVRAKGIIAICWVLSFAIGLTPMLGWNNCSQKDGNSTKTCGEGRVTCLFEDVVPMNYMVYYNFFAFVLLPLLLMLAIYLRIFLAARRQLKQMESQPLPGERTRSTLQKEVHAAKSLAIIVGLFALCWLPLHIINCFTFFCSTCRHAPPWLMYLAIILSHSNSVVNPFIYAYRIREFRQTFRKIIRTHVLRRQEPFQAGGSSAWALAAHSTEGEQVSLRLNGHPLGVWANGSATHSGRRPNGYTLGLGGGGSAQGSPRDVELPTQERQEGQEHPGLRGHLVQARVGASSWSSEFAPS

[6] = target: T5, MAO-B (amine oxidase [flavin-containing] B) (Homo sapiens, UniProt P27338); experiment: Inhibition of human MAO-B at 10 uM relative to control
T5 sequence (P27338 whole entry): T2 sequence (P27338 whole entry)
Method in brief: (§2)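 Human MAO-A and MAO-B inhibition, screened first at a test concentration of 10 µM.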

[7] = target: T6, Adenosine receptor A2b (Homo sapiens) (UniProt P29275); experiment: Displacement of [3H]PSB-603 from human adenosine A2B receptor relative to control; parameters: concentration or dose not given beside the values; conditions: concentration not given here
T6 sequence (whole entry): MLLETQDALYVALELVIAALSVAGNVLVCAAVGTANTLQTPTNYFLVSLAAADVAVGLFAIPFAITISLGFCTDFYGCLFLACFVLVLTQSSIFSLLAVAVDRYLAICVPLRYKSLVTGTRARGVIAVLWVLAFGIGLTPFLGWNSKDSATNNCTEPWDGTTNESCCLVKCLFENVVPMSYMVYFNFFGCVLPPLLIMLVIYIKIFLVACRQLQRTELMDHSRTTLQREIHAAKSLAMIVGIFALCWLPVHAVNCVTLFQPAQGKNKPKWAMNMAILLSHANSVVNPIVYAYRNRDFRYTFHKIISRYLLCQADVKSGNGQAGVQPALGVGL

[8] = target: T7, Adenosine receptor A1 (Rattus norvegicus) (UniProt P25099); experiment: Displacement of [3H]CCPA from adenosine A1 receptor in rat brain cortex relative to control; type: tissue-based; parameters: concentration or dose not given beside the values; conditions: concentration not given here; method in brief: as §1
T7 sequence (whole entry): T4 sequence (P25099 whole entry)

[9] = target: T8, Adenosine receptor A2b (Homo sapiens, UniProt P29275); experiment: Displacement of [3H]PSB-603 from human adenosine A2B receptor
T8 sequence (P29275 whole entry): T6 sequence (whole entry)

[10] = target: T9, Adenosine receptor A1 (Homo sapiens, UniProt P30542); experiment: Displacement of [3H]CCPA from human adenosine A1 receptor expressed in CHO cells; type: cell-based
T9 sequence (P30542 whole entry): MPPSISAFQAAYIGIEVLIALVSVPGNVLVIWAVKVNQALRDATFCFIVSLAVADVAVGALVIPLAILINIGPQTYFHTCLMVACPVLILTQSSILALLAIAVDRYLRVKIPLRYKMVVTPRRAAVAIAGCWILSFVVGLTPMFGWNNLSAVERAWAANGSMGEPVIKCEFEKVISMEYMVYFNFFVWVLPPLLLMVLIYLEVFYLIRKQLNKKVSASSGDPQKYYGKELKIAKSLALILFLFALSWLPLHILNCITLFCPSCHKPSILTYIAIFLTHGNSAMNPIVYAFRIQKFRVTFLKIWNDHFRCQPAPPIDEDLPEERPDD
Method in brief: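 Radioligand binding to human receptors recombinantly expressed in Chinese hamster ovary (CHO) cells. Results are Ki, or % inhibition of radioligand binding at the indicated concentration.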

[11] = target: T10, MAO-A (amine oxidase [flavin-containing] A) (Homo sapiens, UniProt P21397); experiment: Inhibition of human MAO-A at 10 uM relative to control; method in brief: as §2
T10 sequence (P21397 whole entry): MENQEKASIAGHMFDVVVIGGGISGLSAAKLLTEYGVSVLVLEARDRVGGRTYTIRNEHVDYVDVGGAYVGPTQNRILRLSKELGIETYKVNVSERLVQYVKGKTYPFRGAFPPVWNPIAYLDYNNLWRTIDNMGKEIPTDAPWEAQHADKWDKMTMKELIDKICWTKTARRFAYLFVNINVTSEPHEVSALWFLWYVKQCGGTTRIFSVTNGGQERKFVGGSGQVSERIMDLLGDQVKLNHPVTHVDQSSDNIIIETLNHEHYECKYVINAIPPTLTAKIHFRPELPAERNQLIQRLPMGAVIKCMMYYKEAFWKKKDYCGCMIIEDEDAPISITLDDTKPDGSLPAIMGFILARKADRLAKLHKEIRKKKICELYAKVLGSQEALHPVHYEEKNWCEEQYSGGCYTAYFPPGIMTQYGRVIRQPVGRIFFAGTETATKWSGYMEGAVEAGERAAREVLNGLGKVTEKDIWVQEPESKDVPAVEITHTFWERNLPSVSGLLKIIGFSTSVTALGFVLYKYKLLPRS

[12] = target: T11, Amine oxidase [flavin-containing] A (Homo sapiens, UniProt P21397); experiment: Inhibition of human MAO-A; method in brief: as §2
T11 sequence (P21397 whole entry): T10 sequence (P21397 whole entry)

| Ki [1] | IC50 [2] | inhibition [3] | Ki [4] | Ki [5] | inhibition at 10 µM [6] | inhibition [7] | inhibition [8] | Ki [9] | Ki [10] | inhibition at 10 µM [11] | IC50 [12] | SMILES |
| --- | --- | --- | --- | --- | --- | --- | --- | --- | --- | --- | --- | --- |
| > 1 µM | > 10 µM | 5% | > 10 µM | 0.723 µM | 29% | -2% | 18% | > 1 µM |  |  |  | C#CCn1c(=O)c2c(nc3n2CCCN3CCc2cc(OC)c(OC)c(OC)c2)n(C)c1=O |
| > 10 µM | 10 µM | 29% | 0.545 µM | 1.88 µM | 48% | 11% |  | > 1 µM | 6.65 µM |  |  | CCn1c(=O)c2c(nc3n2CCCN3c2ccc(F)cc2)n(CC)c1=O |
| 6.8 µM | 6.39 µM |  | 1.24 µM | 5.37 µM |  | 21% |  | > 1 µM |  | 4% | > 10 µM | CCn1c(=O)c2c(nc3n2CCCN3c2cccc(OC)c2)n(CC)c1=O |
|  | 10 µM |  | 5.22 µM | 1.48 µM | 64% | 17% |  | > 1 µM |  | 5% | > 10 µM | C#CCn1c(=O)c2c(nc3n2CCCN3c2ccc(C(C)C)cc2)n(C)c1=O |
| > 10 µM | > 10 µM | 23% | > 1.5 µM | 9.42 µM | 30% |  | -1% | > 1 µM |  |  |  | Cn1c(=O)c2c(nc3n2CCCN3CC(=O)N2CCN(Cc3ccc(Cl)cc3)CC2)n(C)c1=O |
| > 1 µM | > 10 µM | 4% | 1.83 µM | 6.22 µM | 21% | 1% |  | > 0.3 µM |  |  |  | C#CCn1c(=O)c2c(nc3n2CCCN3Cc2cccnc2)n(C)c1=O |
| > 10 µM | 4.96 µM | 33% | 4.42 µM | 3.76 µM |  | -4% |  | > 1 µM |  | 15% | > 10 µM | Cn1c(=O)c2c(nc3n2CCCN3c2cccc(Cl)c2)n(C)c1=O |
| 3.03 µM | 3.26 µM |  | 0.506 µM | 1.83 µM |  | 20% |  | > 1 µM | 3.92 µM | 28% | > 10 µM | CCn1c(=O)c2c(nc3n2CCCN3CCc2ccccc2OC)n(CC)c1=O |
|  | 10 µM |  | 0.555 µM | 3.03 µM | 50% | 7% |  |  | 10.2 µM | 11% | > 10 µM | C#CCn1c(=O)c2c(nc3n2CCCN3Cc2ccc(OC)cc2)n(C)c1=O |
|  |  |  |  |  |  |  |  |  |  | 23% | > 10 µM | Cn1c(=O)c2c(nc(/C=C/c3cccc(Cl)c3)n2C)n(C)c1=O |
| 3.41 µM | > 10 µM |  | > 10 µM | 2.65 µM | 33% | 29% | 31% | > 1 µM |  |  |  | CCn1c(=O)c2c(nc3n2CCCN3CCc2cccc(OC)c2)n(CC)c1=O |
| > 10 µM | 0.0629 µM | 30% | 4.01 µM | 3.69 µM |  | 5% |  | > 1 µM |  | 10% | > 10 µM | Cn1c(=O)c2c(nc3n2CCCN3Cc2ccc(Cl)c(Cl)c2)n(C)c1=O |
| > 10 µM | 3.72 µM | 37% | 0.321 µM | 1.7 µM |  | 3% |  | > 1 µM | 1.04 µM | -3% | > 10 µM | CCn1c(=O)c2c(nc3n2CCCN3C2CCCCC2)n(CC)c1=O |
| > 1 µM | > 10 µM | 28% | 0.228 µM | 2.04 µM | 30% | 9% |  | > 1 µM | 9.65 µM |  |  | C#CCn1c(=O)c2c(nc3n2CCCN3c2cc(OC)cc(OC)c2)n(C)c1=O |
